# Legend:
# OVCAR-8 = experiment: Antiproliferative activity against human OVCAR-8 cells assessed as cell growth at 10 uM incubated for 48 hrs by SRB assay relative to control; type: functional; conditions: read-out: Activity
# Method in brief: (§1)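 Single-concentration screen at 10 μM run by NCI on its NCI-60 human tumour panel (blood, lung, colon, CNS, melanoma, ovary, kidney, prostate, breast), following the NCI-60 published methodology. Read-out is growth percent relative to untreated cells.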
# IGROV-1 = experiment: Antiproliferative activity against human IGROV-1 cells assessed as cell growth at 10 uM incubated for 48 hrs by SRB assay relative to control; type: functional; conditions: read-out: Activity; method in brief: as §1
# T47D = experiment: Antiproliferative activity against human T47D cells assessed as cell growth at 10 uM incubated for 48 hrs by SRB assay relative to control; type: functional; conditions: read-out: Activity
# Method in brief: (§2)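 NCI-60 single-dose screen: compounds tested at 10 μM, and growth percent of each cell line calculated. The full method follows the NCI DTP protocol.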
# MOLT-4 = experiment: Antiproliferative activity against human MOLT-4 cells assessed as cell growth at 10 uM incubated for 48 hrs by SRB assay relative to control; type: functional; conditions: read-out: Activity; method in brief: as §1
# COLO 205 = experiment: Antiproliferative activity against human COLO 205 cells assessed as cell growth at 10 uM incubated for 48 hrs by SRB assay relative to control; type: functional; conditions: read-out: Activity; method in brief: as §1
# RPMI-8226 = experiment: cells; type: functional, cell-based; conditions: Homo sapiens, RPMI-8226, 72 h
# HT-29 = experiment: Antiproliferative activity against human HT-29 cells assessed as cell growth at 10 uM incubated for 48 hrs by SRB assay relative to control; type: functional; conditions: read-out: Activity; method in brief: as §1
# HOP-62 = experiment: Antiproliferative activity against human HOP-62 cells assessed as cell growth at 10 uM incubated for 48 hrs by SRB assay relative to control; type: functional; conditions: read-out: Activity; method in brief: as §1
# U-266 = experiment: cells; type: functional, cell-based; conditions: Homo sapiens, U-266, 72 h
# PC-3 = experiment: Antiproliferative activity against human PC-3 cells assessed as cell growth at 10 uM incubated for 48 hrs by SRB assay relative to control; type: functional; conditions: read-out: Activity; method in brief: as §1
# [1] = Cytotoxicity against human HS5 cells assessed as inhibition of cell growth incubated for 72 hrs by alamar blue assay; type: toxicity, cell-based
# Method in brief: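 Cells were grown in IMDM with 20% FBS and penicillin/streptomycin at 37 °C in 5% CO2. Drug-treated cells were incubated 72 h. Alamar blue (1 mM solution) was then added for 5–6 h, and fluorescence read at 530/590 nm.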
# MDA-MB-231 = experiment: Antiproliferative activity against human MDA-MB-231 cells assessed as cell growth at 10 uM incubated for 48 hrs by SRB assay relative to control; type: functional; conditions: read-out: Activity; method in brief: as §1
# SF-295 = experiment: Antiproliferative activity against human SF-295 cells assessed as cell growth at 10 uM incubated for 48 hrs by SRB assay relative to control; type: functional; conditions: read-out: Activity; method in brief: as §1
# [2] = target: T1, Protein deacetylase HDAC6 (Homo sapiens, UniProt Q9UBN7); experiment: Inhibition of HDAC6 (unknown origin) using Fluor de lys as substrate by fluorescence based analysis
# T1 sequence (Q9UBN7 whole entry): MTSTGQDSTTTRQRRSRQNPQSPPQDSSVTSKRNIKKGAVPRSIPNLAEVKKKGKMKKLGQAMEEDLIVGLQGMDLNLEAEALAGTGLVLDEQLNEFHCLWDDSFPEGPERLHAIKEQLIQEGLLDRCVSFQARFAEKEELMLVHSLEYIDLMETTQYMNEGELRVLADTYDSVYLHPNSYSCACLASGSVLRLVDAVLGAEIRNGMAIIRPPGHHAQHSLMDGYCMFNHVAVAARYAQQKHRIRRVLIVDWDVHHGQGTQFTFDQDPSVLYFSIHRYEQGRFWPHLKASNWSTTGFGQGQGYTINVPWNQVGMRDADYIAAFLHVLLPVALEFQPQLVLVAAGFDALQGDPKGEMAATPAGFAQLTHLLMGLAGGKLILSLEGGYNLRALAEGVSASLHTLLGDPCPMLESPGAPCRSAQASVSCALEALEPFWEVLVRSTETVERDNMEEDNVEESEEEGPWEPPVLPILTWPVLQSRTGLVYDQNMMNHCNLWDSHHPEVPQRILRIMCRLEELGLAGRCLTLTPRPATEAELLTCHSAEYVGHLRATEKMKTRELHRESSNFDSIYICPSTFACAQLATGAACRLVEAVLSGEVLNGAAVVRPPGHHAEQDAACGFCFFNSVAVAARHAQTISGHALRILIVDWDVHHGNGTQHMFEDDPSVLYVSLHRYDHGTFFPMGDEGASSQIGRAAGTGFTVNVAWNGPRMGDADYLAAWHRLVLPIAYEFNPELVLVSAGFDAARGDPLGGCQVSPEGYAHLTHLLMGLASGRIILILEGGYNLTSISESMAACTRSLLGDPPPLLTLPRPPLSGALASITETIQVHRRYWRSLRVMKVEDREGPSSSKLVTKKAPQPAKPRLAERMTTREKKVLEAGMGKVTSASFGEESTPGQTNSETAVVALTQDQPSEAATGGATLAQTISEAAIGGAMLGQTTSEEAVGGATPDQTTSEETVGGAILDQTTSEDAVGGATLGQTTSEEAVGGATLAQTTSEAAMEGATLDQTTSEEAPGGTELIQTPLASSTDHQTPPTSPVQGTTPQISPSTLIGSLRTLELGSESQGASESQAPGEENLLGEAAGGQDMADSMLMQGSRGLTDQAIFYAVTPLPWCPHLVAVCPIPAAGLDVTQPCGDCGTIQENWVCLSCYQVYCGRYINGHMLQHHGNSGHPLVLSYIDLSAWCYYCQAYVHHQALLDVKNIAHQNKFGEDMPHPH
# SN12C = experiment: Antiproliferative activity against human SN12C cells assessed as cell growth at 10 uM incubated for 48 hrs by SRB assay relative to control; type: functional; conditions: read-out: Activity; method in brief: as §2
# M14 = experiment: Antiproliferative activity against human M14 cells assessed as cell growth at 10 uM incubated for 48 hrs by SRB assay relative to control; type: functional; conditions: read-out: Activity; method in brief: as §1
# SK-MEL-5 = experiment: Antiproliferative activity against human SK-MEL-5 cells assessed as cell growth at 10 uM incubated for 48 hrs by SRB assay relative to control; type: functional; conditions: read-out: Activity; method in brief: as §2
# TK-10 = experiment: Antiproliferative activity against human TK-10 cells assessed as cell growth at 10 uM incubated for 48 hrs by SRB assay relative to control; type: functional; conditions: read-out: Activity; method in brief: as §2
# HCT-15 = experiment: Antiproliferative activity against human HCT-15 cells assessed as cell growth at 10 uM incubated for 48 hrs by SRB assay relative to control; type: functional; conditions: read-out: Activity; method in brief: as §1
# SK-MEL-28 = experiment: Antiproliferative activity against human SK-MEL-28 cells assessed as cell growth at 10 uM incubated for 48 hrs by SRB assay relative to control; type: functional; conditions: read-out: Activity; method in brief: as §1
# UACC-257 = experiment: Antiproliferative activity against human UACC-257 cells assessed as cell growth at 10 uM incubated for 48 hrs by SRB assay relative to control; type: functional; conditions: read-out: Activity; method in brief: as §2
# HCT-116 = experiment: Antiproliferative activity against human HCT-116 cells assessed as cell growth at 10 uM incubated for 48 hrs by SRB assay relative to control; type: functional; conditions: read-out: Activity; method in brief: as §1
# A498 = experiment: Antiproliferative activity against human A498 cells assessed as cell growth at 10 uM incubated for 48 hrs by SRB assay relative to control; type: functional; conditions: read-out: Activity; method in brief: as §1
SMILES,growth at 10 µM (OVCAR-8),growth at 10 µM (IGROV-1),growth at 10 µM (T47D),growth at 10 µM (MOLT-4),growth at 10 µM (COLO 205),IC50 (RPMI-8226),growth at 10 µM (HT-29),growth at 10 µM (HOP-62),IC50 (U-266),growth at 10 µM (PC-3),IC50 at 72 hrs [1],growth at 10 µM (MDA-MB-231),growth at 10 µM (SF-295),IC50 [2],growth at 10 µM (SN12C),growth at 10 µM (M14),growth at 10 µM (SK-MEL-5),growth at 10 µM (TK-10),growth at 10 µM (HCT-15),growth at 10 µM (SK-MEL-28),also measured
O=C1CN(Cc2ccc(C(=O)NO)cc2)C(=O)[C@@H](Cc2c[nH]c3ccccc23)N1,94.8%,101%,87.3%,86.8%,120%,33.2 µM,104%,102%,43.2 µM,97.5%,> 100 µM,107%,105%,0.00073 µM,100%,94.2%,108%,103%,103%,110%,growth at 10 µM (UACC-257): 96.1%; growth at 10 µM (HCT-116): 54.9%; growth at 10 µM (A498): 85%
O=C(NO)c1ccc(CN2CC(=O)N(Cc3ccccc3)[C@H](Cc3ccccc3)C2=O)cc1,75%,89%,69.1%,76.7%,89.2%,11.7 µM,87.9%,87.8%,25.9 µM,76.5%,> 100 µM,95.2%,100%,0.00983 µM,96.6%,90.4%,96.7%,88.1%,74.3%,95.4%,growth at 10 µM (UACC-257): 69.3%; growth at 10 µM (HCT-116): 84.1%; growth at 10 µM (A498): 67.4%

# Source: ChEMBL document CHEMBL5230083, “Novel 2, 5-diketopiperazine derivatives as potent selective histone deacetylase 6 inhibitors: Rational design, synthesis and antiproliferative activity” (Eur J Med Chem, 2020)
